From PubChem BioAssay AID1800 (The Scripps Research Institute Molecular Screening Center, 2009) come the findings set out here.

Hit rate of the full screen: of about 290,000 compounds, about 1,600 (0.55%) were called active. This excerpt belongs to a sample that is enriched for actives. A number with no mark means an inactive call.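 The calls were made as follows: active = inhibition above the mean of all tested compounds plus 3 SD, set per campaign (cut at about 35% in these data); inactive = the rest.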

The experiment relates to Hepatitis C virus NS3 helicase. The experiment is described as follows: HCV NS3 DNA unwinding blockers – biochemical, Cy5 molecular beacon fluorescence, primary screen (AID 1800). To be noted: at 10.9 µM, hits give high values. In a few lines: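 System: NS3 helicase fragment of HCV / Schedule: 1 h at 25 °C / Control set: DMSO alone as 0% and 110 µM thioflavine S as 100% / Reagent: Cy5/quencher beacon DNA duplex and ATP to start / Technique: Cy5 fluorescence / Replication: singlicate / Evaluation: % inhibition of end-to-start signal ratio versus controls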
Turning to `O=C(CCCN1C(=O)/C(=C/c2ccco2)SC1=S)Nc1ccccc1`, the inhibition was 34.7%.

On to `O=c1nc2s/c(=C\c3ccco3)c(=O)n2nc1Cc1ccccc1`, for which the inhibition is 45.8% (active). For the compound `COc1cc(C2CC(=O)N3CN(Cc4ccccc4)CSC3=C2C#N)ccc1OCc1ccccc1` (stereo not drawn), the inhibition was 52.1% (active). Next, `O=C(Nc1ccc2nccnc2c1)c1ccco1`: -0.83%; `Cc1nc2nc(SCC(=O)NCc3ccco3)nn2c(C)c1Cc1ccccc1`: 2.25%. As to `Clc1ccccc1CSc1nnc(-c2ccco2)c(-c2ccco2)n1`, the inhibition was 53.8% (active).

Regarding `O=C(c1cccc(C(=O)N2CCN(c3ccc(F)cc3)CC2)c1)N1CCN(c2ccc(F)cc2)CC1`, the inhibition was -2.81%. Next, `Cc1ccc(C)c(-n2c(SCC(=O)O)nc3sc4c(c3c2=O)CCCC4)c1`: 37.1% (active); `CC(=O)C1=C(O)C(=O)N(c2ccc(Br)cc2)C1c1ccc([N+](=O)[O-])cc1` (stereo not drawn): 36% (active). In the case of `COc1cc(CN2CCC(C(N)=O)CC2)ccc1OCc1ccccc1`, the inhibition is -5.96%. With `O=S(=O)(NC1CC1)c1ccc(Cl)cc1` the figure was 4.09%; with `C#CCOc1ccc(/C=C2/C(=O)NN(c3ccccc3)C2=O)cc1OC`, 27.8%; with `Cc1ccc(-n2nc3c(=O)n(C(C)C(=O)NCc4ccc5c(c4)OCO5)nc(C)c3c2C)cc1` (stereo not drawn), 4.33%. Next, `O=C1CC(N2CCN(c3ccc(F)cc3)CC2)C(=O)N1c1ccccc1` (stereo not drawn): -13.4%.

On to `Cc1ccc(-c2ccc(/C=N/NC(=O)CN3CCOCC3)o2)cc1[N+](=O)[O-]`, for which the inhibition is 6.31%.

For `COc1cccc(CNC(=O)c2nnn(CC(=O)Nc3cc(Cl)ccc3C)c2N)c1`, the inhibition is 38.7% (active). With `Cc1cc(C)n(CCC(=O)N2CCN(S(=O)(=O)c3ccc(C)c(C)c3)CC2)n1` the figure was -5.54%; with `O=C(C1=C(O)C(=O)N(Cc2ccccc2)C1c1ccco1)c1ccco1` (stereo not drawn), 17.3%. Next, `CC(C)CNC(=O)C(=O)Nc1ccc(N(C)C)cc1`: -3.21%; `CCc1ccc(NC(=O)CS(=O)CC(=O)N2CCN(c3ccccc3F)CC2)cc1` (stereo not drawn): 8.61%. Next, `COc1cccc(CNC(=O)c2cccnc2Sc2ccc(Cl)cc2)c1`: -6.66%. On to `O=C(CSC(=S)N1CCCCC1)c1c(F)cccc1F`, for which the inhibition is 4.19%. With `COc1ccc(N(C(=O)c2snc(C(N)=O)c2N)C(C(=O)NC2CCCC2)c2ccc(C)o2)c(OC)c1` (stereo not drawn) the figure was -6.52%. `O=C(Cc1ccccc1)NC(=S)Nc1ccc(N2CCCCC2)cc1`: the inhibition was -1.95%. In the case of `O=c1[nH]c(SCc2ccccc2)nnc1-c1ccccc1`, the inhibition is 35.9%. For the compound `O=C1CCN(C(=S)NCCc2ccccc2)CC1`, the inhibition is -6.74%. As to `CCC1(C(=O)c2ccccc2)C(c2cccc([N+](=O)[O-])c2)C1(C(=O)OC)C(=O)OC` (stereo not drawn), the inhibition is -10.6%. With `CCC(NC(=O)C1CCCC1)c1ccc(C)cc1` (stereo not drawn) the figure was 1.79%.

On to `COc1ccc(/C=C2\SC(=S)N(CCC(=O)Nc3ccccn3)C2=O)cc1OC`, for which the inhibition was -1.07%. As for `COC(=O)C1=C(C)N(c2ccc(Br)cc2)C(=O)/C1=C\c1ccco1`, the inhibition was 17.4%. Turning to `O=[N+]([O-])c1cc(Cl)cc(/C=N/NC(=S)Nc2cc(S(=O)(=O)N3CCOCC3)ccc2Cl)c1O`, the inhibition was 40.4% (active). With `CC(=O)NN1C(=O)c2ccccc2NC1c1ccccc1` (stereo not drawn) the figure was -4.55%.

With `CCOc1ccccc1/C=c1\sc2nc(-c3ccco3)nn2c1=O`, the inhibition was 27.9%. With `O=C(O)C(c1ccccc1)N1C(=O)/C(=C\c2ccc(-c3cccc(Cl)c3)o2)SC1=S` (stereo not drawn) the figure was 8.54%; with `COc1ccc(NC(=O)CC2C(=O)NC3CCCCC3N2C(=O)c2ccc(F)cc2)cc1` (stereo not drawn), -15.6%; with `O=c1c(-c2ccccc2Cl)c[nH]n1-c1ccccc1`, 3.07%. With `Cc1cc(C)c2nc(-c3ccco3)cc(C(=O)O)c2c1` the figure was 37.2% (active); with `CCOC(=O)C1=C(O)/C(=C/c2ccc(OCC(=O)Nc3ccc(C)cc3)cc2)N=C1C`, 8.39%. With `CCOc1ccc(N(C)S(=O)(=O)c2cnc[nH]2)cc1` the figure was 4.43%; with `O=S(=O)(Nc1ccc2nc(-c3ccco3)[nH]c2c1)c1ccccc1`, -5.98%; with `Cc1ccc(/C=C/C(=O)Nc2ccc([N+](=O)[O-])c(NC(=O)/C=C/c3ccc(C)o3)c2)o1`, 46.7% (active).

`C=CCOc1cccc(C2C(C(=O)c3ccc(C)o3)=C(O)C(=O)N2CCCn2ccnc2)c1` (stereo not drawn): the inhibition was -4.21%. Next, `CS(=O)(=O)c1ccc2c(c1)SC1=NC(=O)/C(=C/c3ccco3)C(=N)N12`: 39.8% (active); `COc1ccc(-c2cc(C(=O)N3CCN(Cc4ccc5c(c4)OCO5)CC3)on2)cc1OC`: -19.4%. With `COc1ccc(/C=C(/NC(=O)c2ccco2)C(=O)Nc2ccc(C(C)=O)cc2)cc1` the figure was 2.61%; with `Cc1ccc(S(=O)(=O)N/N=C\c2cc3c(cc2[N+](=O)[O-])OCO3)cc1`, 54.2% (active). Next, `O=C(C[C@H]1C(=O)N(c2ccc(F)c(F)c2)C[C@@H]1Cc1ccccc1)Nc1ccccc1`: -4.71%; `COc1ccc(NC(=O)CSc2ccc(-c3ccco3)nn2)c(OC)c1`: 36.8% (active); `CCCn1cc(S(=O)(=O)c2ccc(C)cc2)c(=O)c2cc(OCC)ccc21`: -5.21%.

`O=C(CCCN1C(=O)/C(=C\c2ccco2)SC1=S)Nc1cccc2ccccc12`: the inhibition was 40.1% (active). Next, `Cc1nn(CC(=O)Nc2ccc(F)cc2)c(=O)c2ccccc12`: 17.6%.

As for `COc1ccc(C(=O)C2CCCN(C(=O)c3ccc(OC)o3)C2)c(C)c1` (stereo not drawn), the inhibition was -2.85%.

With `O=C(N/N=C/c1ccco1)c1ccc(C(=O)N/N=C/c2ccco2)o1`, the inhibition is -3.79%.

In the case of `COc1cccc(C(=O)CC(=O)C(=O)Nc2ccc([N+](=O)[O-])cc2C)c1`, the inhibition is 37.6% (active).

For the compound `CCc1ccc(NC(=O)Nc2ccncc2)cc1`, the inhibition is -8.08%.

Regarding `c1ccc(CSc2nnc(-c3ccco3)c(-c3ccco3)n2)cc1`, the inhibition is 38.3% (active).

For `Cc1cc(NC(=O)CSc2nnc(Nc3ccccc3F)s2)no1`, the inhibition is -0.95%. With `O=C(Nc1ccccc1)c1ccco1` the figure was 10.7%. With `COc1cccc(NCCC(=O)c2cccc([N+](=O)[O-])c2)c1` the figure was 2.63%. With `Cc1cccc(N2CCN(C(=O)CCS(=O)(=O)c3ccc4c(c3)NC(=O)C(C)S4)CC2)c1C` (stereo not drawn) the figure was -0.36%.

`CCNC(=O)N1CCCC(C(=O)c2ccc(-c3ccccc3)cc2)C1` (stereo not drawn): the inhibition is -0.46%. Take `COc1cc(CNC2CCCC2)c(Br)cc1OCc1ccccc1`: the inhibition is -30.4%. Next, `O=C(Nc1nnc(-c2ccc(F)cc2)s1)c1c(F)cccc1Cl`: -8.63%.

As to `O=C(CC1C(=O)NCCN1C(=O)c1ccc([N+](=O)[O-])cc1)Nc1cccc(Cl)c1` (stereo not drawn), the inhibition is -5.86%.

On to `COc1cc2c(cc1OC)C(c1ccccc1Br)NC(=O)C2` (stereo not drawn), for which the inhibition was 1.43%. Next, `Cc1cccc(NC(=O)c2ccc3c(=O)n(CC4CCCO4)c(=S)[nH]c3c2)c1` (stereo not drawn): -9.4%; `O=C(N/N=C/c1ccco1)c1ccc(NC(=O)C2CC2)cc1`: 2.86%; `O=C1C=CC(=O)N1c1ccc(N2CCCCC2)cc1`: 45.2% (active). With `CCOc1ccc(C2C3=C(CCCC3=O)N(CC(=O)O)C3=C2C(=O)CCC3)cc1` the figure was 59.8% (active); with `COc1ccc(NC(=S)N2CCC(NC(=O)c3cccc(F)c3)CC2)cc1`, 5.28%; with `Cc1ccc(C(=O)CSc2ccccc2C(=O)O)cc1`, 2.55%. Next, `CCSc1nsc(NC(=O)Nc2ccccc2OC)n1`: -3.36%; `Cc1ccc(S(=O)(=O)NCCSc2ccccc2)cc1[N+](=O)[O-]`: -4.6%; `CC1=NN(C(N)=S)C(=O)C1N=Nc1cc(Cl)ccc1Cl` (stereo not drawn): 34.2%. On to `COc1ccc(/C=C/C(=O)c2ccc(OC)cc2O)cc1`, for which the inhibition was -6.12%. With `CN(C)[C@@H]1C(=O)C(C(N)=O)=C(O)[C@@]2(O)C(=O)C3=C(O)c4c(O)ccc(Cl)c4[C@@H](O)[C@H]3C[C@@H]12` the figure was 39.9% (active); with `CC(C)(C)NC(=O)CSc1nnc(NC(=O)CCc2ccccc2)s1`, -6.73%; with `CC(=O)N1CCC(C(=O)Nc2nc(-c3ccccc3)ns2)CC1`, 1.62%. Next, `Cc1cc(C(=O)COC(=O)CNC(=O)c2ccc(F)cc2)c(C)n1Cc1ccco1`: 10%.

In the case of `Cc1cc([N+](=O)[O-])c(-c2ccc(/C=N/n3cnnc3)o2)cc1Cl`, the inhibition was 12.9%.

On to `COc1ccc(C(=O)CC(=O)C(=O)Nc2cc([N+](=O)[O-])ccc2OC)cc1`, for which the inhibition is 12.6%. With `CCOc1cc(-c2noc(CCCC(=O)NC3CCCCC3)n2)ccc1OC` the figure was -0.34%. Consider `CC(=O)c1ccc(N2CCN(S(=O)(=O)c3ccc4c(c3)CC(=O)N4C)CC2)cc1`, for which the inhibition is 26.3%. Next, `CCOc1ccc2sc(NS(=O)(=O)c3ccc(N)cc3)nc2c1`: -15.8%; `CC1CCN(S(=O)(=O)c2ccc(NC(=O)C3CC(=O)N(c4ccccc4)C3)cc2)CC1` (stereo not drawn): -43.1%; `COc1cccc(C2Nc3cccc4cccc(c34)N2)c1`: -11.8%. Regarding `CC(=O)N1c2ccc(S(=O)(=O)N(C)CC(=O)N(C)Cc3ccccc3)cc2CC1C` (stereo not drawn), the inhibition was -2.38%. With `CC(NS(=O)(=O)c1ccc(OCC(=O)N2CCCC2)cc1)c1ccccc1` (stereo not drawn) the figure was -5.83%.

For orientation: inhibition means the drop in the measured response relative to a control, in per cent.
